The source of these data is ChEMBL document CHEMBL1806443, “Novel imidazo[4,5-b]pyridine and triaza-benzo[c]fluorene derivatives: synthesis, antiproliferative activity and DNA binding studies” (Eur J Med Chem, 2011).

Activity calls are given as the source filed them. No cut-off for these calls is given here.

In data set [1] the test system is WI-38. Put plainly: Antiproliferative activity against human WI38 cells after 72 hrs by MTT assay. The format is cell-based. The method, boiled down:
(§1)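 Monolayer cells in DMEM with 10% FBS, 2 mM L-glutamine, penicillin and streptomycin at 37 °C, 5% CO2. Seeded at 3000-6000 cells/well by doubling time on day 0. Five 10-fold dilutions (0.01–100 µM) were added and incubated 72 h. MTT read-out, converted to percentage growth. IC50 by linear regression between bracketing concentrations. Quadruplicate points, three independent experiments, ANOVA/Tukey p<0.05.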

Data set [2] relates to MIA PaCa-2. Briefly: Antiproliferative activity against human MIAPaCa2 cells after 72 hrs by MTT assay. The format is functional, cell-based. The method, boiled down:
as §1
Background: Tetrazolium dyes change colour on reduction, which living cells bring about.

Data set [3] has as its system SW-620. Briefly: Antiproliferative activity against human SW620 cells after 72 hrs by MTT assay. The format is functional, cell-based. Put shortly:
as §1

The subject of data set [4] is HEp-2. Put plainly: Antiproliferative activity against human Hep2 cells after 72 hrs by MTT assay. The format is functional, cell-based. The method, boiled down:
as §1

Data set [5] has as its system SK-BR-3. Put plainly: Antiproliferative activity against human SKBR3 cells after 72 hrs by MTT assay. The format is functional, cell-based. The method, boiled down:
as §1

The subject of data set [6] is MCF7. Briefly: Antiproliferative activity against human MCF7 cells after 72 hrs by MTT assay. The format is functional, cell-based. Put shortly: as §1
Data set [7] has as its system HeLa. Briefly: Antiproliferative activity against human HeLa cells after 72 hrs by MTT assay. The format is functional, cell-based. The method, boiled down: as §1
The subject of data set [8] is WI-38. Briefly: Cytostatic activity against human WI38 cells at 1 to 10 uM after 72 hrs by MTT assay. The note with it: wi-38, 72 h. The format is ADME, cell-based. The method, boiled down: (§2)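 Monolayers in DMEM with 10% FBS, 2 mM L-glutamine, penicillin and streptomycin (37 °C, 5% CO2) were seeded at 3000–6000 cells/well on day 0. Five 10-fold dilutions (0.01–100 µM) were added, followed by 72-h incubation and MTT read-out. Absorbances were converted to percentage growth by the NIH formulae. Each point was run in quadruplicate in three experiments; ANOVA with Tukey test.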

Data set [9] has as its system SW-620. Put plainly: Cytostatic activity against human SW620 cells at 1 to 10 uM after 72 hrs by MTT assay. The format is functional, cell-based. The method, boiled down:
as §2

Data set [10] relates to MIA PaCa-2. Briefly: Cytostatic activity against human MIAPaCa2 cells at 1 to 10 uM after 72 hrs by MTT assay. The format is functional, cell-based. The method, boiled down: as §2
In data set [11] the test system is SK-BR-3. Briefly: Cytostatic activity against human SKBR3 cells at 1 to 10 uM after 72 hrs by MTT assay. The format is functional, cell-based. The method, boiled down: as §2
The test system of data set [12] is HEp-2. Briefly: Cytostatic activity against human Hep2 cells at 1 to 10 uM after 72 hrs by MTT assay. The format is functional, cell-based. Put shortly: as §2
For data set [13], the system named is MCF7. Briefly: Cytostatic activity against human MCF7 cells at 1 to 10 uM after 72 hrs by MTT assay. The format is functional, cell-based. Put shortly: as §2
Data set [14] deals with HeLa. Briefly: Cytostatic activity against human HeLa cells at 1 to 10 uM after 72 hrs by MTT assay. The format is functional, cell-based. The method, boiled down: as §2

For orientation: IC50 means the point on the concentration scale where inhibition reaches its midpoint. Take `O=[N+]([O-])c1ccc2c(ccc3nc4ncc(Br)cc4n32)c1`: the IC50 in data set [1] (Homo sapiens, WI-38, 72 h) is over 100 µM; in [2] (Homo sapiens, MIA PaCa-2, 72 h) it was 63.5 µM; in [3] (Homo sapiens, SW-620, 72 h), 61.2 µM; in [4] (Homo sapiens, HEp-2, 72 h), 31.1 µM; in data set [5] (Homo sapiens, SK-BR-3, 72 h), 8.11 µM; in [6] (Homo sapiens, MCF7, 72 h), over 100 µM. Also, the IC50 in data set [7] (Homo sapiens, HeLa, 72 h) worked out at 13.4 µM.

Take `N#Cc1ccc(/C=C/c2nc3ncccc3[nH]2)cc1`: the IC50 in data set [1] (Homo sapiens, WI-38, 72 h) was over 100 µM; in [2] (Homo sapiens, MIA PaCa-2, 72 h), over 100 µM; in [3] (Homo sapiens, SW-620, 72 h), over 100 µM; in [4] (Homo sapiens, HEp-2, 72 h) it was 84.9 µM; in [5] (Homo sapiens, SK-BR-3, 72 h), 86.6 µM; in data set [6] (Homo sapiens, MCF7, 72 h) it was 12.9 µM. This compound also returned a half-inhibitory concentration (IC50) in [7] (Homo sapiens, HeLa, 72 h) of 47.1 µM.

On to `C[n+]1cccc2c1nc1ccc3cc([N+](=O)[O-])ccc3n12`, for which the IC50 in [1] (Homo sapiens, WI-38, 72 h) was over 100 µM; in data set [2] (Homo sapiens, MIA PaCa-2, 72 h), over 100 µM; in data set [3] (Homo sapiens, SW-620, 72 h) it was 26.7 µM; in [4] (Homo sapiens, HEp-2, 72 h) it was 31.5 µM; in data set [5] (Homo sapiens, SK-BR-3, 72 h), 33.6 µM; in data set [6] (Homo sapiens, MCF7, 72 h) it was over 100 µM. Besides, the IC50 in data set [7] (Homo sapiens, HeLa, 72 h) amounted to 11.4 µM.

`O=[N+]([O-])c1ccc2c(ccc3nc4ncccc4n32)c1`: the IC50 is 75.7 µM in [1] (Homo sapiens, WI-38, 72 h); over 100 µM in data set [2] (Homo sapiens, MIA PaCa-2, 72 h); over 100 µM in [3] (Homo sapiens, SW-620, 72 h); over 100 µM in data set [4] (Homo sapiens, HEp-2, 72 h); 42.7 µM in [5] (Homo sapiens, SK-BR-3, 72 h); over 100 µM in data set [6] (Homo sapiens, MCF7, 72 h). In addition, 52.8 µM corresponded to half-maximal inhibition in [7] (Homo sapiens, HeLa, 72 h) (IC50).

With `O=[N+]([O-])c1ccc(Cl)c(/C=C/c2nc3ncc(Br)cc3[nH]2)c1`, the IC50 is 6.48 µM in data set [1] (Homo sapiens, WI-38, 72 h); 30.6 µM in data set [2] (Homo sapiens, MIA PaCa-2, 72 h); 7.99 µM in [3] (Homo sapiens, SW-620, 72 h); 0.91 µM in data set [4] (Homo sapiens, HEp-2, 72 h); 59.9 µM in [5] (Homo sapiens, SK-BR-3, 72 h); 8.81 µM in data set [6] (Homo sapiens, MCF7, 72 h). Moreover, in data set [7] (Homo sapiens, HeLa, 72 h), the IC50 stood at 3.68 µM. The Activity result in data set [8] is recorded as “Toxic”. Besides, the outcome in data set [9], in [10], in data set [11], in [12], in data set [13] and in data set [14] was Active.

Regarding `Nc1ccc2c(ccc3nc4ncccc4n32)c1`, the half-maximal inhibitory concentration (IC50) in [2] (mia paca-2) was 43.4 µM; in data set [3] (sw-620) it was 25.9 µM; in data set [4] (hep-2) it was 26.7 µM; in [5] (sk-br-3) it was 3.64 µM; in [6] (mcf7) it was 56 µM; in data set [7] (hela), 27.2 µM.

As for `Nc1ccc2c(ccc3nc4ncc(Br)cc4n32)c1` [listing 1 of 2 here], the half-inhibitory concentration (IC50) in [1] (wi-38) came to 85.1 µM; in data set [2] (mia paca-2), 40.3 µM; in data set [3] (sw-620) it was 40.7 µM; in data set [4] (hep-2), 21.6 µM; in data set [5] (sk-br-3) it was 7.56 µM; in data set [6] (mcf7), 67.3 µM. Further, in data set [7] (hela), the 50% inhibitory concentration (IC50) stood at 37.7 µM.

On to `Clc1ccccc1/C=C/c1nc2ncccc2[nH]1`, for which the IC50 was over 100 µM in data set [1] (Homo sapiens, WI-38, 72 h); 59.1 µM in [2] (Homo sapiens, MIA PaCa-2, 72 h); 50.9 µM in data set [3] (Homo sapiens, SW-620, 72 h); 29.3 µM in [4] (Homo sapiens, HEp-2, 72 h); 5.79 µM in data set [5] (Homo sapiens, SK-BR-3, 72 h); 25.6 µM in data set [6] (Homo sapiens, MCF7, 72 h). In data set [7] (Homo sapiens, HeLa, 72 h), this compound gave an IC50 of 31.6 µM. Moreover, the Activity entry in data set [8] is “Toxic”. Also, the result in data set [9], in [10], in data set [11], in data set [12], in data set [13] and in data set [14] was Active.

For `Nc1ccc2c(ccc3nc4ncc(Br)cc4n32)c1` [listing 2 of 2 here], the result in [9], in data set [10], in [11], in data set [12], in [13] and in [14] was Active.
